The source made the active and inactive calls. No cut-off for these calls is given here.

For experiment [1], the species on record is Rattus norvegicus. Put plainly: Concentration required for the maximal release of state 4 respiration of rat liver mitochondria using succinate as substrate. Format: functional. In outline:
(§1)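 Rat liver mitochondria isolated by a prior method, about 0.7 mg/mL in most runs. Medium: 200 mM sucrose, 2 mM MgCl2, 1 mM EDTA, 10 mM potassium phosphate pH 7.2, 25 °C. Substrate 10 mM succinate plus rotenone 1 μg/mg protein. O2 uptake in state 4 followed by Clark electrode after compound addition. Value is the concentration giving maximal release of respiration.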

The species named for experiment [2] is Rattus norvegicus. The experiment in a line: Concentration required for the maximal release of state 4 respiration of rat liver mitochondria, relative to N'-Benzoyl-hydrazinecarbodithioic acid nonyl ester. Format: functional, organism-based.
The species entered for experiment [3] is Rattus norvegicus. The experiment in a line: Concentration required for the maximal release of state 4 respiration of rat liver mitochondria using succinate as substrate; Inactive. Format: functional. In outline:
as §1

For `CCCCCCCCCS/C(S)=N/NC(=O)c1cccc2ccccc12`, the C100 in the experiment listed under Rattus norvegicus [1] was 3.36 µM. The RA in the experiment filed under Rattus norvegicus [2] stood at 47.
For `CCCCCCCCCS/C(S)=N/NC(=O)c1ccccn1` the same measures were 1.42 µM and 112.
For `CCCCCCCCCS/C(=N/N(C)C(=O)c1ccccc1)SC`, in the experiment listed under Rattus norvegicus [3], the C100 result was “inactive”. The RA in the experiment filed under Rattus norvegicus [2] came out at 0.
`CCCCCCCCCS/C(S)=N/N=C/c1ccccc1`: the C100 in the experiment filed under Rattus norvegicus [1] was determined as 604 µM. For the same molecule, the RA in the experiment filed under Rattus norvegicus [2] was 0.26.
For the molecule `CCCCCCCCCS/C(S)=N/N(C)C(=O)c1ccccc1`, the C100 in the experiment filed under Rattus norvegicus [1] is 112 µM. The same molecule came in with an RA in the experiment filed under Rattus norvegicus [2] of 1.3.
In the experiment filed under Rattus norvegicus [1], `CCCCCCCCCS/C(S)=N/NCc1ccccc1` showed a C100 of 8350 µM. This molecule yielded an RA in the experiment listed under Rattus norvegicus [2] of 0.02.
In the case of `CCCCCCCCCS/C(S)=N/c1ccccc1`, the C100 entry in the experiment listed under Rattus norvegicus [3] is “inactive”. For the same molecule, the RA in the experiment filed under Rattus norvegicus [2] amounted to 0.
For the molecule `CCCCCCCCCS/C(=N/NC(=O)c1ccccc1)SC`, in the experiment listed under Rattus norvegicus [1], the C100 turned out to be 30.1 µM. In the experiment filed under Rattus norvegicus [2], this molecule registered an RA of 9.3.
For `CCCCCCCCCS/C(S)=N/Cc1ccccc1` the same measures were 360 µM and 0.44.
In the experiment listed under Rattus norvegicus [1], `CCCCCCCCCS/C(S)=N/NC(=O)c1ccc(Cl)cc1` came in with a C100 of 1.46 µM. In addition, the RA in the experiment listed under Rattus norvegicus [2] is 109.
`CCCCCCCCCS/C(S)=N/NC(=O)c1ccccc1`: the C100 in the experiment listed under Rattus norvegicus [1] was found to be 1.59 µM. Also, in the experiment listed under Rattus norvegicus [2], the RA turned out to be 100.
As for `CCCCCCCCCS/C(S)=N/Nc1ccccc1`, the C100 in the experiment filed under Rattus norvegicus [1] amounted to 1530 µM. Also, the RA in the experiment filed under Rattus norvegicus [2] turned out to be 0.1.
The corresponding values for `CCCCCCCCCS/C(S)=N/NC(=O)C1CCCCC1` are 4.52 µM and 35.
Take `CCCCCCCCCS/C(S)=N/NC(=O)c1ccc(N(C)C)cc1`: the C100 in the experiment listed under Rattus norvegicus [1] is 6.9 µM. Besides, the RA in the experiment listed under Rattus norvegicus [2] was determined as 23.
For `CCCCCCCCCS/C(S)=N/NC(=O)c1ccc(Cl)c(Cl)c1` the same measures were 1.93 µM and 82.
For the molecule `CCCCCCCCCSC(=S)NC(=O)c1ccccc1`, in the experiment filed under Rattus norvegicus [1], the C100 was found to be 27.9 µM. Further, in the experiment filed under Rattus norvegicus [2], the RA is 5.7.
For `CCCCCCCCCSC(=S)N(C)NC(=O)c1ccccc1` the same measures were 40.3 µM and 6.9.
The corresponding values for `CCCCCCCCCS/C(S)=N/NC(C)=O` are 457 µM and 0.61.
The corresponding values for `CCCCCCCCCS/C(S)=N/NC(=O)c1ccc(OC)cc1` are 2.46 µM and 65.
As for `CCCCCCCCCS/C(S)=N/NC(=O)c1ccc(F)cc1`, in the experiment filed under Rattus norvegicus [1], the C100 is 1.57 µM. The molecule further returned an RA in the experiment listed under Rattus norvegicus [2] of 101.
On to `CCCCCCCCCSC(=S)N(C)N(C)C(=O)c1ccccc1`, for which the C100 result in the experiment filed under Rattus norvegicus [3] was “inactive”. The RA in the experiment listed under Rattus norvegicus [2] was found to be 0.
On to `CCCCCCCCCS/C(S)=N/NC(=O)c1ccc([N+](=O)[O-])cc1`, for which, in the experiment filed under Rattus norvegicus [1], the C100 is 1.27 µM. The molecule further came in with an RA in the experiment listed under Rattus norvegicus [2] of 125.

Source of the values: ChEMBL document CHEMBL1122057, “Synthesis and structure--activity relationship of nonyl 3-acyldithiocarbazates and related compounds for uncoupling activities” (J Med Chem, 1982).
